Only some compounds are listed: those with a hit (about 2.1% of all), similar ones and a draw of the others.
PDI inh = inhibitors of human PDI, primary screen, biochemical, turbidity, single point, plate reader; 0.052% of 350,000 active; Protein disulfide-isomerase (Homo sapiens), P07237; PDI insulin aggregation turbidity, A650, 90 min; inhibition, % at 10 µM;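 active means mean inhibition across replicates of 30% or more, whatever share of single replicates reach that level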
FN deposition inh = inhibitors of fibronectin matrix deposition, primary screen, AH1F cells, Alexa488-fibronectin fluorescence, plate reader | AID 743247, 2014 | inhibition, % at 12.6 µM | AH1F fibroblasts, overnight | 0.086% of 350,000 active;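 active means mean inhibition across replicates of 30% or more, regardless of how many single replicates reach that level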;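 further: positive control wells lacked labelled fibronectin entirely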
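Assay system: AH1F fibroblasts assembling fluorescent fibronectin matrix; Amount: 10000 AH1F cells per well; Buffer or medium: DMEM, 2% serum; Probe or stimulus: Alexa488-fibronectin, 24 nM final in well; Doses: single compound dose, delivered by pin transfer; Incubation: 1 h adhesion, overnight exposure; Measured by: fluorescence 485/525 nm; Read-out: fibronectin deposition inhibition.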
MLL AF4-AF9 inh = inhibitors of AF4 peptide binding to AF9, primary screen, biochemical, AlphaScreen, biotin-AF4 peptide, FLAG-AF9, single point | Protein AF-9 (Homo sapiens), P42568 | inhibition, % at 10 µM | 0.47% of 350,000 active | AID 651704, 2012;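 active means every replicate reaching a set inhibition limit, whatever the replicate mean, cut at about 25% in these data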;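 further: 0% = plate neutral control median and 100% = total signal loss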
Target sequence (P42568 whole entry, looked up): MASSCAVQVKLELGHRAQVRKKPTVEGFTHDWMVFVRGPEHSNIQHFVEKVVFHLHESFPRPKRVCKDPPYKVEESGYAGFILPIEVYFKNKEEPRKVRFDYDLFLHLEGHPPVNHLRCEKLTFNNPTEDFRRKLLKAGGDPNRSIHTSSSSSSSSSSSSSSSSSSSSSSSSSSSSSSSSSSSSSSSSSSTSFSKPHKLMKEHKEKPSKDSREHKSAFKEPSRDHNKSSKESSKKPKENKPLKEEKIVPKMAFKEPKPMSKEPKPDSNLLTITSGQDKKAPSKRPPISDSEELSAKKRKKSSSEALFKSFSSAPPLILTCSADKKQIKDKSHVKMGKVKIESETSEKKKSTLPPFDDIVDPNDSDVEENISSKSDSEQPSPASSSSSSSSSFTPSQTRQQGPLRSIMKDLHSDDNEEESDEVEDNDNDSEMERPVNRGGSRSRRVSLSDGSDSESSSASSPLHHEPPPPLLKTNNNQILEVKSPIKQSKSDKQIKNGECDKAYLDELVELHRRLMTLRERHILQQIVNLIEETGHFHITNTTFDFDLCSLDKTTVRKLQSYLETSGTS
ARNT-TACC3 inh = disruptors of ARNT/TACC3 protein interaction, primary screen, biochemical, AlphaScreen, single concentration | Transforming acidic coiled-coil-containing protein 3 (Homo sapiens), Q9Y6A5 | inhibition, % at 9.99 µM | 0.66% of 390,000 active | AID 623870, 2012 | AlphaScreen His-ARNT PAS-B/GST-TACC3 binding, luminescence; TACC3 fragment carries E629A point mutation;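 active means mean inhibition of replicates at least 50% and at least half of replicates each reaching 50%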;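 further: 0% = complete ARNT plus TACC3 wells and 100% = ARNT alone without TACC3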
FGF22 binding = binders of human FGF22 protein, primary screen, FGF22 synaptogenesis inhibitor project, biophysical, thermal shift, single point | recombinant FGF22 thermal shift, SYPRO orange fluorescence; percent of sucrose octasulfate shift, DMSO zero | activity (Tm shift, normalised), % at 9.99 µM | Fibroblast growth factor 22 (Homo sapiens), Q9HCT0 | AID 651658, 2012 | 1.5% of 340,000 active;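 active means mean Tm shift, scaled 0 neutral to 100 positive control, at about 1.3% or above, every replicate too, limit read from the data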
ERp5 block = inhibitors of ERp5-driven insulin aggregation, primary screen, biochemical, turbidity, absorbance 650 nm, single point; 0.05% of 350,000 active; inhibition, % at 9.99 µM; 90 min;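 active means mean replicate inhibition above about 25%, with every replicate also reaching it, limit read from the data, passing the limit was not always enough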
* = called active by the depositor; · = not tested or not shown.

SMILES	PDI inh	FN deposition inh	MLL AF4-AF9 inh	ARNT-TACC3 inh	FGF22 binding	ERp5 block
CN(C1=C(N2CCCCC2)C(=O)c2ccccc2C1=O)c1ccccc1	-5	-5	·	47*	·	·
O=C(CSc1ccc(Cl)cc1)NCc1ccncc1	-1	2	-12	-6	43*	-2
COC(=O)[C@@H](NS(=O)(=O)c1cc(Br)ccc1Br)C(C)C	6	-1	2	·	0	8
O=[N+]([O-])c1cc(Cl)cc(/C=N/NC(=S)Nc2ccc(S(=O)(=O)N3CCOCC3)cc2)c1O	-3	5	5	70*	0	1
O=C(Cc1ccc(Cl)cc1)SCc1ccccc1	-2	0	-3	14	44*	9
CCCNC(=O)Nc1ccc2c(c1)C(=O)N(C)C[C@@H](OC)[C@H](C)CN(Cc1ccncc1)[C@@H](C)CO2	·	9	·	-11	·	·
CCCNC(=O)CCn1c(-c2ccc(C)cc2)cc(C(=O)OCC)c1C	0	0	·	0	·	·
CN(Cc1ccc2nonc2c1)Cc1nc(CC2CC2)no1	2	4	0	8	43*	4
CNc1ccccc1C(C)(C)c1cc(-c2cccc(Br)c2)no1	7	·	3	-7	43*	-2
O=C1NC(=S)SC1=Cc1ccccc1C(=O)O	·	-13	0	·	1.6*	7
Cc1ccc2c(c1)c1c3n2CCN(C(=O)CCl)C3CCC1 (centres undefined)	59*	3	11	2	0	3
COc1cc(N)c2ncccc2c1Br	13	-5	-2	107*	0	1
CCOc1ccc(/C=C2/SC(=S)N(C(C(=O)O)c3ccccc3)C2=O)cc1OCC (centres undefined)	15	·	-4	0	7.5*	-8
CC=Cc1ccc2n(c1=O)C[C@H]1[C@H](CO)[C@@H](C(=O)N3CCc4ccccc4C3)N[C@@H]21 (mixture of isomers)	·	·	-1	2	0	-2
COCC(=O)NC[C@H]1N[C@H](CO)[C@H]1c1ccc(C2=CCCC2)cc1	·	-4	·	-1	·	·
CN(C)c1nc(Cl)nc(N(C#N)CCOc2ccccc2)n1	3	16	-2	-6	43*	-4
CNC(=O)c1nnsc1S(=O)(=O)c1ccc(Cl)cc1	1	·	-1	-4	43*	3
CCOC(=O)c1c(CN(C)C)n(-c2ccc(C)cc2)c2cc(Br)c(O)cc12	49*	·	·	-6	·	·
CC1CCCN(S(=O)(=O)c2ccc(C(=O)Nc3nnc(C4=COCCO4)o3)cc2)C1 (centres undefined)	-10	·	2	40	0	-4
Cc1cc(N/N=C/c2ccc(Cl)cc2)nc(NCc2ccccc2)n1	-3	1	0	17	1.6*	9
Cc1ccc(S(=O)(=O)N2CC[C@H]3[C@@H](CO)N(C)c4ccc(-c5cccc(C#N)c5)cc4[C@H]32)cc1	·	-3	0	-7	0	0
CCC(=O)N1C[C@H](C)[C@H](OC)CN(C)C(=O)c2cc(NC(=O)NC(C)C)ccc2OC[C@H]1C	·	-21	2	-6	0	2
COc1ccc2c3c(n(C)c2c1)[C@H](CO)NCC31CCN(Cc2cc(F)ccc2F)CC1	·	10	26*	·	·	-1
Cc1ccc(-c2ccc([C@H]3[C@@H](CO)N4CCCCN(Cc5ccccn5)C[C@H]34)cc2)cc1	·	·	·	12	0	-4
Cc1ccnc(NC(=O)c2ccc(Cl)cc2Cl)n1	·	-7	-2	·	43*	1
SMILES	PDI inh	FN deposition inh	MLL AF4-AF9 inh	ARNT-TACC3 inh	FGF22 binding	ERp5 block
CCNc1sc(S(C)(=O)=O)nc1S(=O)(=O)c1ccc(Cl)cc1	-12	-1	-1	-2	43*	1
O=C1C=C(O)c2c(O)cc(O)c(O)c2C1=O	·	·	4	19	0	-2
C[C@@H]1CCCCO[C@@H](CN(C)S(=O)(=O)c2ccc(Cl)cc2)[C@@H](C)CN([C@@H](C)CO)C(=O)c2cc(NC(=O)Nc3ccc4c(c3)OCO4)ccc2O1	·	-7	0	-3	0	1
CC(C)NC(=O)Nc1ccc2c(c1)C(=O)N([C@@H](C)CO)C[C@@H](C)[C@H](CN(C)Cc1ccc(C(=O)O)cc1)OCCCC[C@H](C)O2	·	-11	-1	1	1.6*	-3
COCc1cc(=O)[nH]c(Nc2nc3ccccc3o2)n1	-2	0	-2	60*	·	·
COCCNc1nnc(SCC(=O)NC(=O)c2ccccc2OC)s1	7	·	-2	-2	0	7
Cc1ccc(Nc2nc(-c3c(C)nc4ncccn34)cs2)cc1	0	·	·	27	·	·
C[C@@H]1CN([C@H](C)CO)C(=O)Cc2cc(NC(=O)Nc3cccc4ccccc34)ccc2O[C@@H]1CN(C)Cc1ccc(C(=O)Nc2ccccc2N)cc1	·	·	-9	·	·	-4
COc1ccc(-c2ccc3c(c2)[C@@H]2[C@@H](CCN2C(=O)NC2CCCCC2)[C@@H](CO)N3C)cc1	·	-5	7	20	0	-4
C[C@H](CO)N1C[C@H](C)[C@@H](CN(C)CC2CC2)Oc2ccc(NC(=O)CCCN(C)C)cc2C1=O	·	·	-4	-3	0	1
COC(=O)[C@]1(Cc2ccccc2)N[C@H](CN(C)C(=O)c2ccc(C)cc2)[C@@H]2C(=O)N(C)C(=O)[C@@H]21	9	4	0	2	43*	-6
Fc1cnc(N2CCN(c3ccccc3)CC2)nc1N1CCN(c2ccccc2)CC1	-9	30*	4	-1	0	2
O=C(Nc1ccc(F)cc1)C1CC(=O)n2ncnc2N1 (centres undefined)	12	1	-11	-7	43*	-4
C[C@H](CO)N1C[C@H](C)[C@H](CN(C)C(=O)C2CCCCC2)Oc2ncc(C#CC3CCCC3)cc2C1=O	·	3	-2	-1	0	2
COc1cc(NC(=O)CSc2ncnc3scc(-c4ccccc4)c23)c(C(=O)O)cc1OC	8	-1	-2	-10	43*	6
Cc1cc(OCC(=O)NCc2cccnc2)c2c(C)cc(=O)oc2c1	-4	-9	2	-3	0	-24
O=C(O)c1cc(-c2ccco2)nn1-c1cccc(Cl)c1	0	-5	1	-6	43*	-9

Screening data: PubChem BioAssay, Broad Institute
